Measured values reported in ChEMBL document CHEMBL4138242, “Synthesis and antibacterial evaluation of novel cationic chalcone derivatives possessing broad spectrum antibacterial activity” (Eur J Med Chem, 2018).
Activity calls are given as the source filed them. No cut-off for these calls is given here.

Key:
Staphylococcus aureus [1] = assay: Antibacterial activity against Staphylococcus aureus ATCC 29213 after 16 to 20 hrs by broth microdilution method; assay type: functional
Outline: (§1)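 Broth microdilution per CLSI. Bacteria grown 4-6 h (about 10⁸ CFU/mL), then diluted to about 10⁶ CFU/mL. Medium: Mueller-Hinton broth, except Luria-Bertani broth for E. coli. Compounds in sterile water, twofold series 256-0.5 µg/mL, mixed 1:1 with inoculum, 37 °C for 16-20 h. MIC is the lowest concentration without visible growth. Duplicate wells; experiment repeated at least twice.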

Enterococcus faecalis = assay: Antibacterial activity against Enterococcus faecalis ATCC 29212 after 16 to 20 hrs by broth microdilution method; assay type: functional; outline: as §1
Escherichia coli [2] = assay: Antibacterial activity against Escherichia coli ATCC 25922 after 16 to 20 hrs by broth microdilution method; assay type: functional; outline: as §1
Salmonella enterica = assay: Antibacterial activity against Salmonella enterica ATCC 13076 after 16 to 20 hrs by broth microdilution method; assay type: functional; outline: as §1
[3] = Hemolytic activity in sheep RBC after 1 hr; assay type: ADME, cell-based, Ovis aries, Erythrocyte; settings: sheep red blood cells (erythrocytes)
Outline: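 Sheep red blood cells (150 µL suspension) mixed with 50 µL of compound dilutions (5120-10 µg/mL), 1 h at 37 °C, then centrifuged. Supernatant read at 540 nm. Percent hemolysis calculated relative to RBC-only control (0%) and 0.1% Triton X-100 (100%).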

Staphylococcus aureus [4] = assay: Antibacterial activity against methicillin-resistant Staphylococcus aureus clinical isolate 1105183 cono7 after 16 to 20 hrs by broth microdilution method; assay type: functional
Outline: (§2)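 CLSI broth microdilution in Mueller-Hinton broth. A 4-6 h culture was diluted to about 10⁶ CFU/mL and mixed 1:1 with compound dilutions prepared at 256 to 0.5 µg/mL from aqueous stocks. Plates were incubated at 37 °C for 16-20 h and read visually for MIC. Each concentration was run in duplicate, and the experiment was repeated at least twice. Vancomycin and meropenem were comparators.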

Staphylococcus aureus [5] = assay: Antibacterial activity against methicillin-resistant Staphylococcus aureus clinical isolate 20130911034sau after 16 to 20 hrs by broth microdilution method; assay type: functional; outline: as §2
Staphylococcus aureus [6] = assay: Antibacterial activity against methicillin-resistant Staphylococcus aureus clinical isolate 0831010 after 16 to 20 hrs by broth microdilution method; assay type: functional; outline: as §2
Staphylococcus aureus [7] = assay: Antibacterial activity against methicillin-resistant Staphylococcus aureus clinical isolate 1104060 after 16 to 20 hrs by broth microdilution method; assay type: functional; outline: as §2
Staphylococcus aureus [8] = assay: Antibacterial activity against methicillin-resistant Staphylococcus aureus clinical isolate 20131012632sau after 16 to 20 hrs by broth microdilution method; assay type: functional; outline: as §2
Staphylococcus aureus [9] = assay: Antibacterial activity against methicillin-resistant Staphylococcus aureus clinical isolate 1207007 after 16 to 20 hrs by broth microdilution method; assay type: functional; outline: as §2
Staphylococcus aureus [10] = assay: Antibacterial activity against methicillin-resistant Staphylococcus aureus clinical isolate 1-may after 16 to 20 hrs by broth microdilution method; assay type: functional; outline: as §2
Staphylococcus aureus [11] = assay: Antibacterial activity against methicillin-resistant Staphylococcus aureus clinical isolate 0906202 after 16 to 20 hrs by broth microdilution method; assay type: functional; outline: as §2
Staphylococcus aureus [12] = assay: Antibacterial activity against methicillin-resistant Staphylococcus aureus clinical isolate 1208143 after 16 to 20 hrs by broth microdilution method; assay type: functional; outline: as §2
Klebsiella pneumoniae [13] = assay: Antibacterial activity against drug-resistant carbapenemase producing Klebsiella pneumoniae clinical isolate KP-14-8 after 16 to 20 hrs by broth microdilution method; assay type: functional; outline: as §2
Klebsiella pneumoniae [14] = assay: Antibacterial activity against drug-resistant carbapenemase producing Klebsiella pneumoniae clinical isolate KP-13-45 after 16 to 20 hrs by broth microdilution method; assay type: functional; outline: as §2
Klebsiella pneumoniae [15] = assay: Antibacterial activity against drug-resistant carbapenemase producing Klebsiella pneumoniae clinical isolate KP-14-3 after 16 to 20 hrs by broth microdilution method; assay type: functional; outline: as §2
Klebsiella pneumoniae [16] = assay: Antibacterial activity against drug-resistant carbapenemase producing Klebsiella pneumoniae clinical isolate KP-14-1 after 16 to 20 hrs by broth microdilution method; assay type: functional; outline: as §2
Klebsiella pneumoniae [17] = assay: Antibacterial activity against drug-resistant carbapenemase producing Klebsiella pneumoniae clinical isolate KP-14-4 after 16 to 20 hrs by broth microdilution method; assay type: functional; outline: as §2
Klebsiella pneumoniae [18] = assay: Antibacterial activity against drug-resistant carbapenemase producing Klebsiella pneumoniae clinical isolate KP-13-54 after 16 to 20 hrs by broth microdilution method; assay type: functional; outline: as §2
Klebsiella pneumoniae [19] = assay: Antibacterial activity against drug-resistant carbapenemase producing Klebsiella pneumoniae clinical isolate KP-14-2 after 16 to 20 hrs by broth microdilution method; assay type: functional; outline: as §2
Klebsiella pneumoniae [20] = assay: Antibacterial activity against drug-resistant carbapenemase producing Klebsiella pneumoniae clinical isolate EC-13-23 after 16 to 20 hrs by broth microdilution method; assay type: functional; outline: as §2
Klebsiella pneumoniae [21] = assay: Antibacterial activity against drug-resistant carbapenemase producing Klebsiella pneumoniae clinical isolate KP-14-5 after 16 to 20 hrs by broth microdilution method; assay type: functional; outline: as §2
Klebsiella pneumoniae [22] = assay: Antibacterial activity against drug-resistant carbapenemase producing Klebsiella pneumoniae clinical isolate KP-13-55 after 16 to 20 hrs by broth microdilution method; assay type: functional; outline: as §2
Klebsiella pneumoniae [23] = assay: Antibacterial activity against drug-resistant carbapenemase producing Klebsiella pneumoniae clinical isolate KP-14-45 after 16 to 20 hrs by broth microdilution method; assay type: functional; outline: as §2
Klebsiella pneumoniae [24] = assay: Antibacterial activity against drug-resistant carbapenemase producing Klebsiella pneumoniae clinical isolate KP-14-18 after 16 to 20 hrs by broth microdilution method; assay type: functional; outline: as §2
Escherichia coli [25] = assay: Antibacterial activity against drug-resistant NDM1 producing Escherichia coli clinical isolate EC-13-49 after 16 to 20 hrs by broth microdilution method; assay type: functional; outline: as §2
Escherichia coli [26] = assay: Antibacterial activity against drug-resistant NDM1 producing Escherichia coli clinical isolate Ecl-14-58 after 16 to 20 hrs by broth microdilution method; assay type: functional; outline: as §2
Escherichia coli [27] = assay: Antibacterial activity against drug-resistant NDM1 producing Escherichia coli clinical isolate KP-13-58 after 16 to 20 hrs by broth microdilution method; assay type: functional; outline: as §2
Escherichia coli [28] = assay: Antibacterial activity against drug-resistant NDM1 producing Escherichia coli clinical isolate Ecl-13-62 after 16 to 20 hrs by broth microdilution method; assay type: functional; outline: as §2
Escherichia coli [29] = assay: Antibacterial activity against drug-resistant NDM1 producing Escherichia coli clinical isolate EC-14-54 after 16 to 20 hrs by broth microdilution method; assay type: functional; outline: as §2
Escherichia coli [30] = assay: Antibacterial activity against drug-resistant NDM1 producing Escherichia coli clinical isolate Ecl-14-59 after 16 to 20 hrs by broth microdilution method; assay type: functional; outline: as §2
Escherichia coli [31] = assay: Antibacterial activity against drug-resistant NDM1 producing Escherichia coli clinical isolate EA-14-61 after 16 to 20 hrs by broth microdilution method; assay type: functional; outline: as §2
Escherichia coli [32] = assay: Antibacterial activity against drug-resistant NDM1 producing Escherichia coli clinical isolate Ecl-14-56 after 16 to 20 hrs by broth microdilution method; assay type: functional; outline: as §2
Escherichia coli [33] = assay: Antibacterial activity against drug-resistant NDM1 producing Escherichia coli clinical isolate 1460 after 16 to 20 hrs by broth microdilution method; assay type: functional; outline: as §2
Escherichia coli [34] = assay: Antibacterial activity against drug-resistant NDM1 producing Escherichia coli clinical isolate SM-15-84 after 16 to 20 hrs by broth microdilution method; assay type: functional; outline: as §2
Escherichia coli [35] = assay: Antibacterial activity against drug-resistant NDM1 producing Escherichia coli clinical isolate CF-15-61 after 16 to 20 hrs by broth microdilution method; assay type: functional; outline: as §2
Escherichia coli [36] = assay: Antibacterial activity against drug-resistant NDM1 producing Escherichia coli clinical isolate CF-13-61 after 16 to 20 hrs by broth microdilution method; assay type: functional; outline: as §2
Staphylococcus aureus [37] = assay: Induction of cytoplasmic membrane depolarization in Staphylococcus aureus ATCC 29213 at 10 to 20 ug/ml measured every 2 mins for 12 mins by DiSC35 dye-based fluorescence assay; assay type: functional, organism-based
Outline: (§3)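 Mid-log cells (~10⁸ CFU/mL) were suspended in PBS (S. aureus) or HEPES/glucose/KCl with EDTA (E. coli). They were preloaded with DiSC3(5) for 30 min (S. aureus) or 40 min (E. coli), and baseline fluorescence was read for 8 min. Compound was added to 20 µg/mL final, and fluorescence (ex 622/em 670 nm) was read every 2 min for 12 min. Water served as control.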

Escherichia coli [38] = assay: Induction of cytoplasmic membrane depolarization in Escherichia coli ATCC 25922 at 10 to 20 ug/ml measured every 2 mins for 12 mins by DiSC35 dye-based fluorescence assay; assay type: functional, organism-based; outline: as §3
Staphylococcus aureus [39] = assay: Induction of inner membrane permeabilization in Staphylococcus aureus ATCC 29213 at 10 to 20 ug/ml measured every 2 mins for 12 mins by propidium iodide staining-based fluorescence assay; assay type: functional, organism-based
Outline: (§4)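 Mid-log cells (~10⁸ CFU/mL) were suspended in PBS (S. aureus) or HEPES/glucose/KCl (E. coli). They were preincubated with propidium iodide for 30 min (S. aureus) or 40 min (E. coli), and baseline fluorescence was read for 8 min. Compound was added to 20 µg/mL final, and fluorescence (ex 535/em 617 nm) was read every 2 min for 12 min.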

Escherichia coli [40] = assay: Induction of inner membrane permeabilization in Escherichia coli ATCC 25922 at 10 to 20 ug/ml measured every 2 mins for 12 mins by propidium iodide staining-based fluorescence assay; assay type: functional, organism-based; outline: as §4
Staphylococcus aureus [41] = assay: Bactericidal activity against Staphylococcus aureus ATCC 29213 at 6 times MIC after 6 hrs by time-kill assay; assay type: functional, organism-based
Outline: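 An overnight culture was diluted 1:10,000 in MHB and grown at 37 °C and 225 rpm for 2 h or 5 h. It was then challenged in tubes at 6× and 8× MIC, with vancomycin (6 µg/mL) as comparator. At intervals, aliquots were pelleted, resuspended in PBS, and tenfold dilutions plated on MHA overnight at 37 °C to give CFU/mL. Biological replicates were run.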

## CCCCCCCC[N+](C)(C)CC(=O)Nc1ccc(C(=O)/C=C/c2ccc(Cl)cc2)cc1.[Cl-]
Staphylococcus aureus [1]
  MIC: 2 µg/mL
Enterococcus faecalis
  MIC: 2 µg/mL
Escherichia coli [2]
  MIC: 4 µg/mL
Salmonella enterica
  MIC: 8 µg/mL
[3]
  HC50 at 1 h: > 500 µg/mL
Staphylococcus aureus [4]
  MIC: 1 µg/mL
Staphylococcus aureus [5]
  MIC: 0.5 µg/mL
Staphylococcus aureus [6]
  MIC: 1 µg/mL
Staphylococcus aureus [7]
  MIC: 4 µg/mL
Staphylococcus aureus [8]
  MIC: 2 µg/mL
Staphylococcus aureus [9]
  MIC: 0.5 µg/mL
Staphylococcus aureus [10]
  MIC: 2 µg/mL
Staphylococcus aureus [11]
  MIC: 1 µg/mL
Staphylococcus aureus [12]
  MIC: 2 µg/mL
Klebsiella pneumoniae [13]
  MIC: 8 µg/mL
Klebsiella pneumoniae [14]
  MIC: 8 µg/mL
Klebsiella pneumoniae [15]
  MIC: 8 µg/mL
Klebsiella pneumoniae [16]
  MIC: 16 µg/mL
Klebsiella pneumoniae [17]
  MIC: 8 µg/mL
Klebsiella pneumoniae [18]
  MIC: 8 µg/mL
Klebsiella pneumoniae [19]
  MIC: 16 µg/mL
Klebsiella pneumoniae [20]
  MIC: 8 µg/mL
Klebsiella pneumoniae [21]
  MIC: 8 µg/mL
Klebsiella pneumoniae [22]
  MIC: 32 µg/mL
Klebsiella pneumoniae [23]
  MIC: 8 µg/mL
Klebsiella pneumoniae [24]
  MIC: 16 µg/mL
Escherichia coli [25]
  MIC: 16 µg/mL
Escherichia coli [26]
  MIC: 4 µg/mL
Escherichia coli [27]
  MIC: 4 µg/mL
Escherichia coli [28]
  MIC: 8 µg/mL
Escherichia coli [29]
  MIC: 16 µg/mL
Escherichia coli [30]
  MIC: 8 µg/mL
Escherichia coli [31]
  MIC: 4 µg/mL
Escherichia coli [32]
  MIC: 4 µg/mL
Escherichia coli [33]
  MIC: 8 µg/mL
Escherichia coli [34]
  MIC: 16 µg/mL
Escherichia coli [35]
  MIC: 8 µg/mL
Escherichia coli [36]
  MIC: 8 µg/mL
Staphylococcus aureus [37]
  Activity: Active
Escherichia coli [38]
  Activity: Active
Staphylococcus aureus [39]
  Activity: Active
Escherichia coli [40]
  Activity: Active

## CN[C@H](CC(C)C)C(=O)N[C@H]1C(=O)N[C@@H](CC(N)=O)C(=O)N[C@H]2C(=O)N[C@H]3C(=O)N[C@H](C(=O)N[C@H](C(=O)O)c4cc(O)cc(O)c4-c4cc3ccc4O)[C@H](O)c3ccc(c(Cl)c3)Oc3cc2cc(c3O[C@@H]2O[C@H](CO)[C@@H](O)[C@H](O)[C@H]2O[C@H]2C[C@](C)(N)[C@H](O)[C@H](C)O2)Oc2ccc(cc2Cl)[C@H]1O
Staphylococcus aureus [41]
  Activity: inactive
